# Sampled rows, rich in hits. Any-hit rate of the full collection: about 2%.
# CSN inh: inhibitors of CSN-mediated cullin deneddylation, primary screen, biochemical, fluorescence polarization, uHTS. COP9 signalosome complex subunit 5 (Homo sapiens), Q92905. Purified CSN, SCF-Nedd8-OG deneddylation. inhibition, % at 12.5 µM. 0.38% of 360,000 active;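 active = pattern-corrected inhibition above about 35%, with an unprinted fluorescence ratio check between 0.5 and 1.5, limit read from the data, passing the limit was not always enough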
#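 test system = HEK293T-derived human Csn5 enzyme | amount = 0.24 nM Csn5 enzyme, final concentration | medium = Tris/NaCl/DTT buffer, pH 7.5 | schedule = 90 min reaction at room temperature | signal = FP | evaluation = inhibition of Csn5 cleavage, % | compound dosing = single dose of 12.5 µM compound with 0.25% DMSO | probe or stimulus = 10 nM SCFSkp2-Nedd8OG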
# SENP1 FRET inh: human SENP1 catalytic domain inhibitors, primary screen, biochemical, FRET, uHTS; Sentrin-specific protease 1 (Homo sapiens), Q9P0U3; inhibition, % at 10 µM; 0.21% of 360,000 active; recombinant SENP1 catalytic domain, CyPet-SUMO1-YPet FRET cleavage; AID 624204, 2012;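 active = inhibition at least 30% at 10 µM, raw YFP signal under a set limit, fluorescence ratio 0.5 to 1.5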
#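 Test system: hSENP1 catalytic domain, recombinant; Amount: 20 pM final SENP1 enzyme; Medium: Tris pH 8 buffer plus EDTA, NaCl, BME, BSA, NP40, catalase; Schedule: 50 min enzyme reaction, room temperature, light-protected; Technique: FRET fluorescence in CFP and YFP emission channels; Controls: no-enzyme wells low, DMSO-plus-enzyme wells high control.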
# TPT1 inhibitor: Candida albicans TPT1 enzyme inhibitors, primary screen, biochemical, fluorescence polarization; tRNA 2'-phosphotransferase TPT1 (Candida albicans SC5314); recombinant caTPT1, FP RNA substrate dephosphorylation; inhibition, % at 5 µM; 0.81% of 300,000 active; AID 1962, 2009;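 active = inhibition above the mean of all tested compounds plus 3 SD, set per screening campaign, cut at about 24% in these data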
# ATG4B inhibitor: ATG4B protease inhibitors, primary screen, biochemical, fluorescence, uHTS; inhibition, % at 8.33 µM; ATG4B cleavage of LC3-PLA2, NBD-HPC fluorescence, 1 h; Cysteine protease ATG4B (Homo sapiens), Q9Y4P1; 0.51% of 340,000 active
# Rpn11 inh: Rpn11 (PSMD14) deubiquitinase inhibitors, primary screen, biochemical, fluorescence polarization, uHTS; inhibition, % at 20 µM; 0.59% of 360,000 active; human 26S proteasome, Ub4-pepOG fluorescence polarization; 20S core pre-blocked with epoxomicin; 26S proteasome non-ATPase regulatory subunit 14 (Homo sapiens), O00487;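 active = inhibition at 20 µM, scaled to each plate's controls, above about 33%, limit read from the data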
# HNF4A DNA FP: change in binding of human HNF4A to DNA, primary screen, biochemical, fluorescence polarization, FITC-DNA; Hepatocyte nuclear factor 4-alpha (Homo sapiens), P41235; 1 h; activity change, % at 10 µM; 0.3% of 360,000 active; in the data active = activity change above about 30%, passing the limit was not always enough
# Target sequence (P41235 whole entry, looked up): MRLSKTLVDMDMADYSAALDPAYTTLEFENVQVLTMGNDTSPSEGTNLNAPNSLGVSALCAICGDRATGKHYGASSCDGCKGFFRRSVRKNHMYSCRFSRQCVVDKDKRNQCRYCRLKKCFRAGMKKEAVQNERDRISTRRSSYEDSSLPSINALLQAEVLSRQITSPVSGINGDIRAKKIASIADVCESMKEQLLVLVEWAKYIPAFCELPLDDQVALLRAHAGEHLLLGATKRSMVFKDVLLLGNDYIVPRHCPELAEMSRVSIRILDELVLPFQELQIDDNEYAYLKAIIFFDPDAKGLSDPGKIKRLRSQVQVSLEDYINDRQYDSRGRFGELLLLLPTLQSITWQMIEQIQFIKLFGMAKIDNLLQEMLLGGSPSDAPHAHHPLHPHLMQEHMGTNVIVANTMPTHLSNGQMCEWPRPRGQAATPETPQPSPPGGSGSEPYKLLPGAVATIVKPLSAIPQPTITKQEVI
# Rpn11 inh conf: Rpn11 (PSMD14) deubiquitinase inhibitors, confirmation, biochemical, fluorescence polarization, single concentration; 29% of 1,900 active; inhibition, % at 20 µM; shares compounds with Rpn11 inh; purified human 26S proteasome, Ub4-pepOG fluorescence polarization; proteasome pretreated with epoxomicin; AID 602318, 2012
# MMP-2 inh: MMP-2 enzyme inhibition, confirmation, counter-screen for RPN11 inhibitor project, biochemical, fluorescence, single concentration; shares compounds with Rpn11 inh; recombinant MMP-2, FRET peptide cleavage fluorescence; inhibition, % at 20 µM; 4% of 1,900 active; AID 602330, 2012;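 note: human MMP-2 activated beforehand with APMA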
# Thrombin FP: bovine thrombin protease inhibition, confirmation, counter-screen for Rpn11 inhibitor project, biochemical, fluorescence polarization, single concentration | inhibition, % at 20 µM | AID 602333, 2012 | shares compounds with Rpn11 inh | 13% of 1,900 active | bovine thrombin cleavage of Ub4-pepOG;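 active = mean inhibition at least 40% at 20 µM, or signal 3 deviations below plate average, so some actives read negative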
# SENP1 conf: human SENP1 catalytic domain inhibitors, confirmation, biochemical, FRET endpoint, single concentration; inhibition, % at 10 µM; 34% of 520 active; shares compounds with SENP1 FRET inh; AID 651678, 2012; recombinant SENP1, CyPet-SUMO1-YPet FRET cleavage; in the data active = inhibition mostly above about 35%, no sharp cut-off; inactive = mostly below about 32%
# SENP1 kinetic: human SENP1 catalytic domain inhibitors, confirmation, biochemical, kinetic FRET, single concentration; AID 651690, 2012; shares compounds with SENP1 FRET inh; inhibition, % at 10 µM; recombinant SENP1, CyPet-SUMO1-YPet FRET kinetic cleavage; 26% of 520 active; in the data active = inhibition mostly above about 32%, no sharp cut-off; inactive = mostly below about 29%
# Hits are given with their value; - = inactive; . = not tested or not shown. Cut-off read from the data, not from the text of the source, unless noted: active = inhibition above about 40%; inactive = the rest.
SMILES,CSN inh,SENP1 FRET inh,TPT1 inhibitor,ATG4B inhibitor,Rpn11 inh,HNF4A DNA FP,Rpn11 inh conf,MMP-2 inh,Thrombin FP,SENP1 conf,SENP1 kinetic
COc1ccc(S(=O)(=O)N2CCCC(C(=O)NCc3ccc(F)cc3)C2)cc1 (stereo not given),-,-,-,-,-,-,.,.,.,.,.
CCCC(C)(C)C(=O)N1CCC1(C)C(=O)NS(=O)(=O)c1ccc(Cl)cc1 (stereo not given),-,-,.,.,-,-,.,.,.,.,.
COc1ccc(OC)c(-c2oc3ccccc3c(=O)c2O)c1,-,-,-,-,-,-,.,.,.,.,.
O=S1(=O)CC(N2CCN(CC3CC3)CC2)CN1Cc1ccccc1 (stereo not given),-,-,.,.,-,-,.,.,.,.,.
COc1ccc(C2=NN(C(=O)CSc3nccn3C)C(c3ccco3)C2)cc1 (stereo not given),-,-,.,-,-,-,.,.,.,.,.
Cn1cccc1C(=O)NC(=O)COC(=O)c1cc([N+](=O)[O-])ccc1Cl,-,-,-,-,-,-,.,.,.,.,.
Oc1ccc(C=NN=C2c3ccccc3-c3ccccc32)c(O)c1,-,71,.,-,74,-,58,-,49,78,51
Cc1ccc2nc(C(C)(C)C)c(Cc3ccsc3)n2c1,-,-,.,.,-,-,.,.,.,.,.
O=[N+]([O-])c1ccc(-c2ccc(/C=N/Nc3nc(N4CCCCC4)nc(N4CCCCC4)n3)o2)cc1,-,-,.,-,57.5,-,-,-,-,.,.
CCc1cc2cc(C)ccc2nc1SCC(=O)N1CC(=O)Nc2ccccc21,-,-,-,-,-,-,.,.,.,.,.
COc1ccccc1Cc1c(-c2cccc(Cl)c2)nc2ccc(Br)cn12,-,37,.,.,61,-,50,-,-,-,-
O=C(CSc1cccc2cccnc12)N1CCCC1,-,-,-,-,71,-,-,-,-,.,.
Cc1ccccc1OCC(=O)N1N=C(C(F)(F)F)CC1(O)C(C)(C)C (stereo not given),-,-,-,-,152,-,-,-,-,.,.
NS(=O)(=O)c1ccc(NS(=O)(=O)c2ccc(NC(=O)c3ccc(-c4ccccc4)cc3)cc2)cc1,-,-,-,-,119,-,109,-,101,.,.
